How the values were obtained:
Type in all cases: functional
[1] = system: Mus musculus; test: Trypanocidal Activity at I.C.E. value 0.85 when administered subcutaneously.
In short: (§1)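 Mice, in groups of five per dose, were given a standard inoculum of blood-stage T. rhodesiense that is lethal to all untreated controls, then dosed subcutaneously. Usually 11 dose levels were used (2^n × 0.42 mg/kg).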

[2] = system: Mus musculus; test: Trypanocidal Activity at I.C.E. value 0.30 when administered perorally.
[3] = system: Mus musculus; test: Trypanocidal Activity at I.C.E. value 0.44 when administered perorally.
[4] = system: Mus musculus; test: Trypanocidal Activity at I.C.E. value 0.90 when administered subcutaneously.
[5] = system: Mus musculus; test: Trypanocidal Activity at I.C.E. value 0.71 when administered subcutaneously.; in short: as §1
[6] = system: Mus musculus; test: Trypanocidal Activity at I.C.E. value 0.32 when administered perorally.
[7] = system: Mus musculus; test: Trypanocidal Activity at I.C.E. value 0.36 when administered perorally.
[8] = system: Mus musculus; test: Trypanocidal Activity at I.C.E. value 0.20 when administered subcutaneously.
[9] = system: Mus musculus; test: Trypanocidal Activity at I.C.E. value 0.43 when administered perorally.
[10] = system: Mus musculus; test: Trypanocidal Activity at I.C.E. value 0.32 when administered subcutaneously.
In short: (§2)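 Blood-stage T. rhodesiense infection came from a standard inoculum lethal to all untreated mice. Drug was given by subcutaneous injection to groups of five mice. Survival beyond 30 days counted as cure. […] Sub-curative doses scored 0, and data were normalized at each dose.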

[11] = system: Mus musculus; test: Trypanocidal Activity at I.C.E. value 0.54 when administered subcutaneously.; in short: as §2
[12] = system: Mus musculus; test: Trypanocidal Activity at I.C.E. value 0.70 when administered perorally.
[13] = system: Mus musculus; test: Trypanocidal Activity at I.C.E. value 0.61 when administered perorally.
[14] = system: Mus musculus; test: Trypanocidal Activity at I.C.E. value 0.81 when administered subcutaneously.; in short: as §1
[15] = system: Mus musculus; test: Trypanocidal Activity at I.C.E. value 0.93 when administered subcutaneously.; in short: as §1

For Cc1ccc(S(=O)(=O)O)cc1.Cc1ccc(S(=O)(=O)[O-])cc1.Cc1cccc2n1cc(/C=C/c1ccc(/C=N/NC(=N)N)cc1)[n+]2C, the CD50 [1] was 0.4 mg/kg and the CD50 [2] was 53 mg/kg.

Br.Cc1cccc2n1cc(/C=C/c1ccc(/C=N/NC(=N)N3CCCC3)cc1)[n+]2C.[Br-] gave a CD50 [3] of 53 mg/kg and a CD50 [4] of 0.4 mg/kg.

Br.CCCCNC(=N)N/N=C/c1ccc(-c2cn3ccc(C)cc3[n+]2C)cc1.[Br-] showed a CD50 [5] of 0.4 mg/kg and a CD50 [6] of 26 mg/kg.

Br.CN(C)C(=N)N/N=C/c1ccc(-c2c([N+](=O)[O-])n3ccccc3[n+]2C)cc1.[Br-] gave a CD50 [7] of 53 mg/kg and a CD50 [8] of 0.8 mg/kg.

With Br.C[n+]1c(-c2ccc(/C=N/NC(=N)N)cc2)c(Br)n2ccccc21.[Br-] the CD50 [9] was 26 mg/kg and the CD50 [10] was 1.6 mg/kg.

Br.C[n+]1c(-c2ccc(/C=N/NC(=N)N3CCCC3)cc2)cn2ccsc21.[Br-] was tested, and the CD50 [11] was 0.1 mg/kg and the CD50 [12] was 3.3 mg/kg.

Work on Br.Cc1ccc2n(c1)cc(COc1ccc(/C=N/NC(=N)N)cc1)[n+]2C.[Br-] yielded a CD50 [13] of 6.6 mg/kg and a CD50 [14] of 0.2 mg/kg.

Work on CCSc1ccc2n(c1)cc(-c1ccc(/C=N/NC(=N)N)cc1)[n+]2C.Cc1ccc(S(=O)(=O)O)cc1.Cc1ccc(S(=O)(=O)[O-])cc1 yielded a CD50 [15] of 0.1 mg/kg.

Reference: ChEMBL document CHEMBL1124947, “Cationic antiprotozoal drugs. Trypanocidal activity of 2-(4'-formylphenyl)imidazo[1,2-a]pyridinium guanylhydrazones and related derivatives of quaternary heteroaromatic compounds” (J Med Chem, 1990)
